Screens deposited in PubChem by several laboratories.
The full list was thinned out, with hits kept by preference.
L major viab: Leishmania major promastigote growth inhibition, primary screen | 200,000 compounds, 9% hits | Leishmania major promastigotes, resazurin fluorescence viability | inhibition, % at 10 µM | AID 1063, 2008; in the data active = inhibition above about 50%;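 note: promastigotes grown with compound for 44 hours at 28 °C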
Lipid droplet: inhibitors of hepatocyte lipid droplet formation, primary screen, imaging, high-throughput imaging, BODIPY stain; 240,000 compounds, 0.4% hits; inhibition, % at 6.5 µM; AML12 mouse hepatocytes, oleate lipid droplets;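 active = lipid droplet intensity inhibited by at least 50%, with more than 500 cells counted; inconclusive = wells with under 300 cells, treated as cytotoxic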
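Material: mouse AML12 hepatocyte cell line, fixed after treatment; Timing: compound with oleate, overnight; Technique: high-content imaging of BODIPY-stained droplets and DAPI nuclei; Probe or stimulus: oleate, 100 µM final; Dosing: compound at 6.5 µM only.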
Redox H2O2 prof: compounds producing H2O2 with reducing agent – biochemical, NIH compound library profiling, artefact control for MLSCN library redox annotation, primary screen; 200,000 compounds, 0.03% hits; DTT-dependent redox cycling H2O2, phenol red/HRP absorbance; 100% = 100 µM peroxide control, 0% = buffer; activation, % at 10 µM;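 active = activation of at least 50% relative to the plate's high and low controls in the primary single-dose screen; inactive = activation below 50%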;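 note: compound incubated with DTT at 0.8 mM final as the reducing agent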
T cruzi repl: inhibitors of intracellular T. cruzi growth, primary screen, luminescence, NIH3T3 host cells; T. cruzi beta-gal in NIH3T3, 90 h; inhibition, % (no concentration beside the values); 300,000 compounds, 1.4% hits; AID 1885, 2009;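 active = mean inhibition across valid replicates above about 55%, limit read from the data; inconclusive = mean below that limit but half or more replicates reach it; inactive = mean below it, under half of replicates reach it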;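 note: signal also drops with host cell toxicity which is not excluded here; higher percent means less beta-gal luminescence so fewer parasites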
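System – NIH/3T3 host cells with β-galactosidase reporter T. cruzi · Doses – single 50 nL compound addition per well in DMSO · Reagent – 5000 T. cruzi trypomastigotes/well · Medium – Low-serum DMEM with 2% FBS · Timing – ≥90 h infection period, 3 h prior cell attachment · Evaluation – parasite load inhibition, % · Technique – GalScreen luminescence, 60 min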
MPTP inh: mitochondrial permeability transition pore inhibitors, primary screen, biochemical, isolated mouse mitochondria, absorbance; Ca2+ swelling absorbance, 30 min; inhibition, % at 10 µM; 360,000 compounds, 1.4% hits; AID 602449, 2012;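 active = inhibition of 50% or more, scaled per plate between neutral and stimulator controls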
Rh123 counter: fluorescence retest of MPTP screen hits in isolated mitochondria, single concentration; shares compounds with MPTP inh; membrane potential, Rhodamine 123 fluorescence; inhibition, % at 10 µM; 5,000 compounds, 78% hits; in the data active = inhibition above about 22%
MPTP swell DR: mitochondrial permeability transition pore inhibitors, dose response, biochemical, absorbance, uHTS hits. shares compounds with MPTP inh. isolated mitochondria swelling. IC50, µM. 780 compounds, 58% hits. AID 651561, 2012; in the data active = IC50 below about 20 µM
MPTP counter DR: fluorescent counter-screen in isolated mitochondria, dose response, counter-screen for MPTP inhibitor project, biochemical, fluorescence, uHTS hits. shares compounds with MPTP inh. isolated mitochondria counterscreen, fluorescence read-out. IC50, µM. 780 compounds, 49% hits. AID 651564, 2012; in the data active = IC50 below about 80 µM
A number is an active result; n = inactive; u = inconclusive; x = no result given; ! = a repeat was not active.

SMILES	L major viab	Lipid droplet	Redox H2O2 prof	T cruzi repl	MPTP inh	Rh123 counter	others
COc1cc(C(=O)Nc2ccc(Cl)c(C(F)(F)F)c2)cc(OC)c1OC	79.9	n	n	n	80.8	77.4
CC(C)n1ncc2c(C(=O)Nc3cccc(C#N)c3)cc(C3CC3)nc21	x	x	x	x	73.1	85.4
O=C(CNc1ccccc1F)Nc1cc(S(=O)(=O)N2CCCCC2)ccc1Cl	x	x	x	x	n	x
CC1(O)CC(c2ccc(Cl)cc2)=NN1C(=O)c1ccc(Cl)cc1 (stereo not drawn)	x	n	x	n	68.2	88.4
Cc1nnn(C23CC4CC(CC(CC(=O)Nc5cccc(F)c5)(C4)C2)C3)n1	n	n	n	n	n	x
CSc1ncccc1C(=O)Nc1ccccc1N1CCOCC1	x	x	x	x	n	x
COc1ccc(OCCOCCOc2ccc(C)cc2[N+](=O)[O-])cc1	n	n	n	n	n	x
O=C(O)c1cc(S(=O)(=O)Nc2ccccc2C(=O)O)ccc1O	n	x	n	n	n	x
CCCCN(CC)S(=O)(=O)c1ccc2c(c1)CCCN2C(C)=O	n	n	n	n	n	x
Cc1ccc(N(CC(=O)NN=C2CCN(C)CC2)S(=O)(=O)c2ccc(C)cc2)cc1	n	n	n	n	n	x
O=C(Nc1cccc(Cl)c1)c1cccc(Oc2ccc([N+](=O)[O-])cc2Cl)c1	98.2	n	n	n	86.0	96.7
Cn1nc(-c2ccc(Cl)cc2)cc1NC(=O)Nc1ccccc1	x	n	x	n	70.5	69.2
O=S(=O)(Nc1nc(-c2sccc2Cl)cs1)c1cc(Cl)ccc1Cl	n	x	n	n	78	51
CCN(CC)C(=O)c1ccc(S(=O)(=O)N2CCC(c3nc4ccccc4s3)CC2)cc1	n	n	n	n	89	94
Cc1ccc(CNC(=O)c2cc3c(s2)CS(=O)(=O)C3)cc1	x	n	x	n	n	x
CN(CC(=O)Nc1cccc(F)c1)C(=O)CCCNC(=O)c1ccc(Cl)cc1	x	x	x	n	n	x
O=C1CC(c2ccccc2)c2cccc(F)c21 (stereo not drawn)	x	n	x	n	n	x
COc1cc(C(=O)Nc2cc(S(=O)(=O)N3CCOCC3)ccc2N2CCOCC2)cc(OC)c1C	x	x	x	x	n	x
NCC/C=C1/c2ccccc2CSc2ccccc21	53.6	n	n	n	87.5	n	MPTP swell DR=6.79;MPTP counter DR=n
Cc1ccccc1NC(=S)NC(NC(=O)c1ccccc1C)C(Cl)(Cl)Cl (stereo not drawn)	n	x	n	n	78.5	87.7
CC1=NOC(=O)/C1=C\c1ccc(-c2ccc(Cl)c(C(=O)O)c2)o1	n	n	n	n	n	x
c1ccc(Sc2ncccn2)nc1	x	n	x	n	n	x
S=C(NCc1ccc(Cl)cc1Cl)NC1CCCCC1	n	n	n	n	106	85
CCOC(=O)c1c(C)[nH]c(C(=O)N/N=C\c2ccccc2O)c1C	99.9	n	n	n	69.3	65.7
O=C(NCC1CCN(Cc2ccccc2F)CC1)Nc1cccc(Br)c1	x	n	x	n	n	x
SMILES	L major viab	Lipid droplet	Redox H2O2 prof	T cruzi repl	MPTP inh	Rh123 counter	others
CCCCNc1c(-c2ccc(OC)c(SC3CCCCC3)c2)nc2ccc(C)cn12	x	x	x	x	76.4!	98.1
CC(C)(C)c1ccc(NC(=O)COC(=O)c2ccc(NS(=O)(=O)c3ccc(F)c(F)c3)cc2)cc1	n	n	n	n	60.3	60.5
O=C(Nc1ccccc1)c1cc([N+](=O)[O-])ccc1NC1CCCCC1	n	n	n	n	51.1	n	MPTP counter DR=n
CCCC[C@H](CN[C@@H](CNC)[C@H](C)CC)NCCC12CCC(CC1)C2	x	n	x	n	100	n	MPTP swell DR=6.1;MPTP counter DR=n
CC(=O)c1ccc(NC(=O)Cn2c3ccccc3c3nc(=O)cc(C)n32)cc1	x	n	x	n	n	x
Cc1cc2nc(C)n(CCCNC(=O)Nc3cccc4ccccc34)c2cc1C	n	n	n	n	88	91
CNC(=S)N1CCc2cc(OC)c(OC)cc2C1COc1ccc(F)cc1 (stereo not drawn)	n	n	n	n	n	x
CCOC(=O)c1oc2ccccc2c1CN1CCN(C)CC1	n	n	n	n	n	x
CSc1ccc(CNc2ccc(C)c(C)c2)cc1	n	x	n	n	n	x
O=C(OCC(=O)N1CCCC1)c1ccc(NS(=O)(=O)c2cccs2)cc1O	n	n	n	n	n	x
Cc1ccccc1/C=C1\SC(=S)N(/N=C/c2cc([N+](=O)[O-])ccc2O)C1=O	n	n	n	n	80	45
CCOc1ccc(NC(=O)CCS(=O)(=O)c2ccc(C)cc2)cc1	x	n	x	n	n	x
COc1ccc2nc3cc(Cl)ccc3c(Nc3cc(C(C)C)c(O)cc3C)c2c1	x	n	x	n	84	109
O=C(COc1ccc(C(=O)c2ccccc2)cc1)NC1CCCCCC1	62	n	x	n	53	31
Cc1ccc2sc(N3CCN(CCNC(=O)c4ccco4)CC3)nc2c1C	x	x	x	n	n	x
CC(C)C(=O)Nc1ccc(Sc2ccc(F)cc2)cc1	n	x	n	u	51.7	36.7
Cc1ccc(NC(=O)C(C)OC(=O)c2ccc(NC(=O)CC#N)cc2)cc1S(=O)(=O)N1CCOCC1 (stereo not drawn)	x	x	x	n	n	x
Cc1cc(NC(=O)CSc2nc(-c3ccco3)cc(C(F)(F)F)n2)no1	n	u	n	n	n	x
COC(=O)c1cc(C(=O)OC)n(Cc2ccc(C)cc2)c1C	n	x	n	n	n	x
O=C(NC(NNc1ccc([N+](=O)[O-])cc1)(C(F)(F)F)C(F)(F)F)c1ccc(F)cc1	n	n	n	n	100	88
Cc1cc(OCC(=O)Nc2ccncc2)cc(C)c1Br	n	x	n	n	91	97
CCCCn1c(N)c(N(CC(C)C)C(=O)C2=NN(c3ccccc3)C(=O)CC2)c(=O)[nH]c1=O	x	x	x	x	n	x
CCCC1=NN(c2ccc([N+](=O)[O-])cc2)C(=O)/C1=C\N(C)C	n	n	n	n	77.7	25.6
N#CCSc1n[nH]c2nc3c(c(=O)n12)C1(CCCCC1)Cc1ccccc1-3	x	n	x	n	70	64
